Reference: ChEMBL document CHEMBL1144420 (J Med Chem, 2005)
pIC50: −log10 of the molar value.

Assays:
[1] = molecular target: T1, Sodium-dependent dopamine transporter (Rattus norvegicus, UniProt P23977); experiment: Inhibition of [3H]dopamine uptake into rat striatal synaptosomes; assay type: functional, subcellular, Brain
Summary of the method: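 [3H]Dopamine uptake run at 33 °C, in a buffer whose ion concentrations differ from those of the binding assays.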

[2] = molecular target: T1, Sodium-dependent dopamine transporter; experiment: Displacement of [3H]WIN-35428 from Dopamine transporter of rat caudate putamen; assay type: tissue-based
Summary of the method: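 Radioligand displacement binding to brain DAT, incubated at 0 °C.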

[3] = molecular target: Sodium-dependent serotonin transporter (Rattus norvegicus, UniProt P31652); experiment: Displacement of [3H]paroxetine from Serotonin transporter of rat caudate putamen; assay type: tissue-based
Sodium-dependent serotonin transporter, sequence (P31652 whole entry): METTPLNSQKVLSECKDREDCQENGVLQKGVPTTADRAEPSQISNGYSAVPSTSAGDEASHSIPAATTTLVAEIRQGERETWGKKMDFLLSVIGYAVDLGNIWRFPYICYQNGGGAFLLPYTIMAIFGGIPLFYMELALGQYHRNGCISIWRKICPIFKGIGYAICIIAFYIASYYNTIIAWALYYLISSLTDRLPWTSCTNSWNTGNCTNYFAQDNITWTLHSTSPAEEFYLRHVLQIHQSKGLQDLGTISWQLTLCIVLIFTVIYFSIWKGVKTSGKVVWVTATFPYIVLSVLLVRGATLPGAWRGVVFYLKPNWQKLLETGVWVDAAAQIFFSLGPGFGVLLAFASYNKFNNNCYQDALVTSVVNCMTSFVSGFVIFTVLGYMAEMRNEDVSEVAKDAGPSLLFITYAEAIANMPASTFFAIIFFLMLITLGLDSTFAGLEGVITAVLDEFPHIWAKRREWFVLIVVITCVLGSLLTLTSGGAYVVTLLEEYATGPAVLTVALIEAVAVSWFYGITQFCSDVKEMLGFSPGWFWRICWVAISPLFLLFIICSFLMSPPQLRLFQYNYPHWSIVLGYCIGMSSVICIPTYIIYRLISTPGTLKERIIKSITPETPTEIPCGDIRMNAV

T1 sequence (P23977 whole entry): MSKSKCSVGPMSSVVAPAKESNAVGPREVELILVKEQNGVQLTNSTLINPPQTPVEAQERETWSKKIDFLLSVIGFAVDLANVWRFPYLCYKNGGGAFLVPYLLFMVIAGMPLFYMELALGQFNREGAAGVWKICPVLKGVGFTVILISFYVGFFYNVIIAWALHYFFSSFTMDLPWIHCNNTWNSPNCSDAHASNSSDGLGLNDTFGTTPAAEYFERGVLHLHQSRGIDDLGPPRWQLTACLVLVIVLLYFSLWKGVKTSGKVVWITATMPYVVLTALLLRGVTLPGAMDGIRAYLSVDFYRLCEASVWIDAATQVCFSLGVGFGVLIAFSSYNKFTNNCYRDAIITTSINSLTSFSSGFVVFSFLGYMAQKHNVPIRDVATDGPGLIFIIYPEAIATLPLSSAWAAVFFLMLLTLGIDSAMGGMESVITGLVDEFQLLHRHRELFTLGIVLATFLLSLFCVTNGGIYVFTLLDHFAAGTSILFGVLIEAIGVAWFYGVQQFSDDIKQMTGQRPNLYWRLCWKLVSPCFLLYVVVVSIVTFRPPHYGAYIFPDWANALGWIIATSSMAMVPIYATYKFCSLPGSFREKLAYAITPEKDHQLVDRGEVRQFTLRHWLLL

SMILES | pIC50 [1] | pIC50 [2] | pIC50 [3]
CN1C2CCCC1[C@H](OC(c1ccc(F)cc1)c1ccc(F)cc1)C2 (stereo partly specified) | 6.46 | 6.05 | < 4.00
CN1C2C[C@H](OC(c3ccccc3)c3ccccc3)CC1[C@@H](O)C2 (stereo partly specified) | 6.83 | 5.89 | < 4.00
CN1C2CCCC1[C@@H](OC(c1ccc(F)cc1)c1ccc(F)cc1)C2 (stereo partly specified) | 6.70 | 5.95 | < 5.70
CN1C2C[C@H](OC(c3ccccc3)c3ccc(Cl)cc3)CC1[C@@H](O)C2 (stereo partly specified) | 7.41 | 6.22 | < 4.00
COCO[C@H]1CC2C[C@H](OC(c3ccccc3)c3ccc(Cl)cc3)CC1N2C (stereo partly specified) | 6.71 | 6.40 | < 4.00
COCO[C@@H]1CC2C[C@H](OC(c3ccc(F)cc3)c3ccc(F)cc3)CC1N2C (stereo partly specified) | 6.31 | 5.60 | 5.46
COCO[C@H]1CC2C[C@H](OC(c3ccccc3)c3ccccc3)CC1N2C (stereo partly specified) | 5.97 | 5.35 | < 4.00
CN1C2C[C@H](OC(c3ccc(F)cc3)c3ccc(F)cc3)CC1[C@H](O)C2 (stereo partly specified) | 6.79 | 6.85 | < 4.00
COCO[C@H]1CC2C[C@H](OC(c3ccc(F)cc3)c3ccc(F)cc3)CC1N2C (stereo partly specified) | 7.10 | 6.47 | < 4.00
CN1C2C[C@H](OC(c3ccc(F)cc3)c3ccc(F)cc3)CC1[C@@H](O)C2 (stereo partly specified) | 8.09 | 7.92 | 4.96
CO[C@@H]1CC2C[C@H](OC(c3ccc(F)cc3)c3ccc(F)cc3)CC1N2C (stereo partly specified) | 7.91 | 8.00 | 6.55
CO[C@H]1CC2C[C@H](OC(c3ccccc3)c3ccccc3)CC1N2C (stereo partly specified) | 6.86 | 6.56 | < 4.00
CO[C@H]1CC2C[C@H](OC(c3ccc(F)cc3)c3ccc(F)cc3)CC1N2C (stereo partly specified) | 6.98 | 7.60 | < 4.00
CO[C@H]1CC2C[C@H](OC(c3ccccc3)c3ccc(Cl)cc3)CC1N2C (stereo partly specified) | 6.75 | 7.49 | < 4.00
CO[C@@H]1CC2CC(OC(c3ccccc3)c3ccc(Cl)cc3)CC1N2C (single isomer, unassigned) | 6.28 | 6.12 | < 4.00
CO[C@@H]1CC2CC(OC(c3ccccc3)c3ccccc3)CC1N2C (single isomer, unassigned) | 6.62 | 6.01 | < 4.00
CO[C@@H]1CC2CC(OC(c3ccc(F)cc3)c3ccc(F)cc3)CC1N2C (single isomer, unassigned) | 6.78 | 7.02 | < 8.00
